Assay [1] concerns the target Glutamate receptor ionotropic, NMDA 2B (Homo sapiens, UniProt Q05586+Q13224). Description: Displacement of [3H]ifenprodil from human GluN2B expressed in mouse L(tk-) cell membranes co-expressing GluN1a incubated for 2 hrs by scintillation counting method. Further details: species or system L-M(TK-), Cell membrane. In general terms: Loss of bound radioactivity is the signal in a displacement assay; it reports binding, not function.

In assay [2] the target is Sigma non-opioid intracellular receptor 1 (Cavia porcellus, UniProt Q60492). The assay can be described thus: Displacement of [3H]-(+)-pentazocine from Sigma1 receptor in guinea pig cortex membranes incubated for 120 mins by scintillation counting method. It is filed as cell membranes, Membrane.
Assay [3] can be described thus: Cytoprotective activity against glutamate/glycine-induced cell death in mouse L-M(TK-) cells assessed as increase in cell viability at 10 uM incubated for 30 mins followed by glutamate/glycine stimulation and measured after 6 hrs by LDH assay relative to control. It is filed as functional. The settings on record: time 6.5 hrs. The gist of the method: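 Mouse L(tk-) fibroblasts stably carrying dexamethasone-inducible GluN1a and GluN2B vectors (1:5). Wells blocked with DMEM containing 1% BSA, then given test compound, at least triplicate, 30 min at 37 °C. Glutamate/glycine solution then added, 6 h at 37 °C. LDH in supernatant read with diaphorase/lactate/NAD+/iodonitrotetrazolium mix, 45 min at 37 °C, absorbance 485 nm. Buffer gave total LDH; (S)-ketamine 4 × 10^-5 mol/L was positive control.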

Assay [4] deals with T1, Sigma intracellular receptor 2 (Rattus norvegicus, UniProt Q5U3Y7).
T1 sequence (Q5U3Y7 whole entry): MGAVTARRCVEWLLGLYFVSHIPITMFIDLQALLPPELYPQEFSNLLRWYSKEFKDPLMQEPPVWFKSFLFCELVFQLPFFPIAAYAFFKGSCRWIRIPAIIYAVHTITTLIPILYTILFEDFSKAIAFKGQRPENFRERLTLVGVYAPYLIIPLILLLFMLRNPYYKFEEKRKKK
The assay can be described thus: Displacement of [3H]DTG from sigma 2 receptor in rat liver membranes incubated for 120 mins by scintillation counting method. It is filed as cell membranes, Membrane.

In assay [5] the target is Glutamate receptor ionotropic, NMDA 2B (Rattus norvegicus) (UniProt Q00960). Description: Negative allosteric inhibition of rat GluN2B expressed in Oocytes co-expressing GluN1a at 10 uM at -70 mV holding potential by two electrode voltage-clamp assay relative to control. The settings on record: filed as negative allosteric modulator. (Two-electrode voltage clamp holds a large cell at a set potential and records current.)

Assay [6] can be described thus: Cytoprotective activity against glutamate/glycine-induced cell death in mouse L-M(TK-) cells assessed as increase in cell viability incubated for 30 mins followed by glutamate/glycine stimulation and measured after 6 hrs by LDH assay. It is filed as functional, cell-based. The essentials: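 Mouse L(tk-) fibroblasts stably carrying dexamethasone-inducible GluN1a and GluN2B vectors (1:5 ratio). Cells preincubated with test compound in DMEM, at least in triplicate, 30 min at 37 °C. Then glutamate/glycine (each 20 µM, stock added) added and incubated 6 h at 37 °C. LDH released into the supernatant read at 485 nm after 45 min at 37 °C. Buffer in place of ligand gave total LDH. (S)-ketamine 4 × 10⁻⁵ mol/L was the positive control.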

Assay [7] concerns the target Glutamate receptor ionotropic, NMDA 2B (Rattus norvegicus) (UniProt Q00960). The assay can be described thus: Negative allosteric inhibition of rat GluN2B expressed in Oocytes co-expressing GluN1a at 1 uM at -70 mV holding potential by two electrode voltage-clamp assay relative to control. The settings on record: filed as negative allosteric modulator.
Assay [8] deals with Sigma intracellular receptor 2 (Homo sapiens, UniProt Q5BJF2). The assay can be described thus: Binding affinity to Sigma 2 receptor (unknown origin).
Sequence of Sigma intracellular receptor 2 (Homo sapiens, UniProt Q5BJF2) (Q5BJF2 whole entry): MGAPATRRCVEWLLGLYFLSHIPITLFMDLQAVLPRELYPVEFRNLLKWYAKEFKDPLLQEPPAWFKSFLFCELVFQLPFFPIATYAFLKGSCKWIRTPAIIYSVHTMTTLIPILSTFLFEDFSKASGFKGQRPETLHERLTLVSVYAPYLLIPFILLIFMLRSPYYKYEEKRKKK

Sequence of Sigma non-opioid intracellular receptor 1 (Q60492 whole entry): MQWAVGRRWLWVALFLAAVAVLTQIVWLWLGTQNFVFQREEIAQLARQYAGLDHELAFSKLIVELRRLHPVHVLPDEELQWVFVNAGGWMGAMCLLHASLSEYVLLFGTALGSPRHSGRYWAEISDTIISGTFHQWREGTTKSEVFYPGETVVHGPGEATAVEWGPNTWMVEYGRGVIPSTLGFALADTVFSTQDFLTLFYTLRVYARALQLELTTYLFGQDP
Sequence of Glutamate receptor ionotropic, NMDA 2B (Q13224 whole entry, one chain of several): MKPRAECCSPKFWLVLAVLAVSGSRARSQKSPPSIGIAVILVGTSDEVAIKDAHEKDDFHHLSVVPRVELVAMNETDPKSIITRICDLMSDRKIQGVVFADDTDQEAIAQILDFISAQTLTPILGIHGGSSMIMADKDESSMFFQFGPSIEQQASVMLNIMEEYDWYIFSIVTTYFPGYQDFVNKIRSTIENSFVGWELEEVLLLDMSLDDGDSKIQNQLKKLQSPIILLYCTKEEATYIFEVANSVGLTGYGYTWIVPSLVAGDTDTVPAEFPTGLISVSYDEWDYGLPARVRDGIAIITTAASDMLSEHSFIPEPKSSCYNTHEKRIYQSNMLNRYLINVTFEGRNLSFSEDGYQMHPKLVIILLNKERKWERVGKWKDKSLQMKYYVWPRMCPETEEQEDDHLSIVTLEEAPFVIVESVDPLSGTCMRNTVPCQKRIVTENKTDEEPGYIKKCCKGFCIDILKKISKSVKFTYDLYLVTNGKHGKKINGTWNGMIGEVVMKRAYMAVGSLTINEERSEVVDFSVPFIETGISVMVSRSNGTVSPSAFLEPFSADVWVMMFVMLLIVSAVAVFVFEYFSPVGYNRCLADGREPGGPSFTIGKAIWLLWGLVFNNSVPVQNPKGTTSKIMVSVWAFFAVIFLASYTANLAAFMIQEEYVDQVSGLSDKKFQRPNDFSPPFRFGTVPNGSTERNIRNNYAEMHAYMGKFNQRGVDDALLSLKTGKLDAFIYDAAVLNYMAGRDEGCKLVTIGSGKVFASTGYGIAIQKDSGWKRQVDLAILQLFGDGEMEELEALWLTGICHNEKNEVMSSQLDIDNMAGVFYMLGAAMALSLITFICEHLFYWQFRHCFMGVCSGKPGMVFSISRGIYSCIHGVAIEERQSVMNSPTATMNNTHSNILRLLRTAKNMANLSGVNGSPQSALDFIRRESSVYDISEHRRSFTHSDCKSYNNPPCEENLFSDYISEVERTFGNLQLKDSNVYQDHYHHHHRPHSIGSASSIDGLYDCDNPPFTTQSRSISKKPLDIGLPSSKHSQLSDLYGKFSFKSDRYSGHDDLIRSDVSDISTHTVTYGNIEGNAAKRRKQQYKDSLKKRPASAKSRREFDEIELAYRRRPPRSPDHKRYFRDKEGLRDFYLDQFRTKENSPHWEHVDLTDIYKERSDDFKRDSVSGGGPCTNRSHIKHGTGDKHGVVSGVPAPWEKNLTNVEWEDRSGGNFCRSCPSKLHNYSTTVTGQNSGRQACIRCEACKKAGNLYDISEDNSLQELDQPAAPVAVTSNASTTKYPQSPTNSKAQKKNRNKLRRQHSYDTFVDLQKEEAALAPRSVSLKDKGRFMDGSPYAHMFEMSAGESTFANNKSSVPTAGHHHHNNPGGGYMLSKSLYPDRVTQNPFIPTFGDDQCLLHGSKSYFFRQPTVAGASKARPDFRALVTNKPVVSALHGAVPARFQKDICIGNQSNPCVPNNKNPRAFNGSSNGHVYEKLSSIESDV
Sequence of Glutamate receptor ionotropic, NMDA 2B (Rattus norvegicus) (Q00960 whole entry, looked up): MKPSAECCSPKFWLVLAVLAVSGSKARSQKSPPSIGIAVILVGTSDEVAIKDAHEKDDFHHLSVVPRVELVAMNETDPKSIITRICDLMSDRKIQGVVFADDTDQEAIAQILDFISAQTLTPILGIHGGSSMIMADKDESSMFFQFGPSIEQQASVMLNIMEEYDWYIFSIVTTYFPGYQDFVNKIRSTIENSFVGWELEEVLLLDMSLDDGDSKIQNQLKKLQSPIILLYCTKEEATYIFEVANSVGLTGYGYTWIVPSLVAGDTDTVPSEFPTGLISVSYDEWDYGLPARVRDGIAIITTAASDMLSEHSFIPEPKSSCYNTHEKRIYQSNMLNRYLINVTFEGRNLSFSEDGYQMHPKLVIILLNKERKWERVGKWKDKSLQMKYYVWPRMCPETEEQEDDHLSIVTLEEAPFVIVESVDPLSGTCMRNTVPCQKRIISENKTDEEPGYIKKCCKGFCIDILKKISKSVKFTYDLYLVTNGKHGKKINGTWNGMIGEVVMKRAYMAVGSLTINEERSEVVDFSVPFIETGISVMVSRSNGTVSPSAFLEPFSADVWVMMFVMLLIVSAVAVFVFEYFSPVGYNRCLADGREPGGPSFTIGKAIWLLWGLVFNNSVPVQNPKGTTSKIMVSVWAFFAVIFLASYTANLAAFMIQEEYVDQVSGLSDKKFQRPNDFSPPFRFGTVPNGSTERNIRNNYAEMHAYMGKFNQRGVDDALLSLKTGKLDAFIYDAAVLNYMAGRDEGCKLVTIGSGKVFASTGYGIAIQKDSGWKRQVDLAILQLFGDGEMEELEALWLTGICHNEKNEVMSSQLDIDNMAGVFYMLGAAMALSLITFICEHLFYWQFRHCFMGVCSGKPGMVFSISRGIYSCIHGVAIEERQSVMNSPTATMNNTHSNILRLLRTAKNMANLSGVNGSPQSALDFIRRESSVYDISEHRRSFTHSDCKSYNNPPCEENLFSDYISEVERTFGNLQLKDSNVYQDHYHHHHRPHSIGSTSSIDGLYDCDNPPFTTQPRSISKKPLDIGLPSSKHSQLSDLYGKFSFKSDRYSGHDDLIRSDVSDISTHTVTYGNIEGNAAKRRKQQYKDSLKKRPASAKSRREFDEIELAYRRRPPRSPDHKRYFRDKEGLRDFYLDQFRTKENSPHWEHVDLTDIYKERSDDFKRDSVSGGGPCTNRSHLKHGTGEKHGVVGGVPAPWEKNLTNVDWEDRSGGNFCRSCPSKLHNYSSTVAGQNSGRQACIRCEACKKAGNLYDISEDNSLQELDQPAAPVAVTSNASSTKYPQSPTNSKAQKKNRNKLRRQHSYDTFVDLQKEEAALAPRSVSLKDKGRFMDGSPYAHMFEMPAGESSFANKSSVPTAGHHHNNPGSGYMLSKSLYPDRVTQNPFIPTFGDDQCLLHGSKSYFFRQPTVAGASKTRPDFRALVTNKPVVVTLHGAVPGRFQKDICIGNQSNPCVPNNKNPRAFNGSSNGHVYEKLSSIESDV

By Ki is commonly meant a dissociation constant, usually derived from enzyme kinetics or from competition with a known ligand. Low readings indicate higher affinity, high ones lower affinity. With `c1ccc(CC2CCN(C3Cc4ccccc4C3)CC2)cc1`, the Ki in assay [1] turned out to be 3.2 nM; in assay [2], 51 nM; in assay [4] it was 28 nM. Moreover, the Activity in assay [3] is 7%.
With `c1ccc(CCNC2Cc3ccccc3C2)cc1`, the Ki in assay [1] was determined as 455 nM; in assay [2] it was 168 nM; in assay [4] it was 694 nM.
As for `c1ccc(C2CCN(C3CCc4ccccc4C3)CC2)cc1` (centres undefined), the inhibition constant (Ki) in assay [1] was 8.4 nM; in assay [2] it was 1.9 nM; in assay [4], 2.9 nM.
In general, inhibition refers to the relative decrease from the control value, in per cent. Low readings indicate a weak effect, high ones a strong effect. What is called IC50 is the concentration that inhibits the measured activity by half. For the molecule `c1ccc(CCCCN2CCCc3ccccc3CC2)cc1`, the Ki in assay [1] is 32 nM; in assay [2], 22 nM; in assay [4] it was 50 nM. For the same molecule, the inhibition came to 60% in assay [5] and 8% in assay [7]. Moreover, the 50% inhibitory concentration (IC50) in assay [6] was 890 nM.
Turning to `c1ccc(C2CCN(C3Cc4ccccc4C3)CC2)cc1`, the inhibition constant (Ki) in assay [1] came out at 4.5 nM; in assay [2], 44 nM; in assay [4], 25 nM.
The matching figures for `c1ccc(CCCCNC2Cc3ccccc3C2)cc1`: 66 nM, 31 nM and 150 nM.
Turning to `CC(C(O)c1ccc(O)cc1)N1CCC(Cc2ccccc2)CC1` (centres undefined) [IFENPRODIL], in assay [6], the IC50 was determined as 590 nM.
As for `c1ccc(CNC2CCc3ccccc3C2)cc1` (centres undefined), the Ki in assay [1] is 4000 nM; in assay [2], 285 nM; in assay [4] it was 65 nM.
Turning to `c1ccc(CCCNC2CCc3ccccc3C2)cc1` (centres undefined), the figures for the Ki in assay [1], in assay [2] and in assay [4] were 163 nM, 59 nM and 29 nM, respectively. Moreover, the Activity in assay [3] was determined as 30%.
The corresponding values for `c1ccc(CCCNC2Cc3ccccc3C2)cc1` are 117 nM, 58 nM, 38 nM and 31%.
As to `c1ccc(CCCNC2CCc3ccccc3CC2)cc1`, the Activity in assay [3] is listed as 29%.
Consider `c1ccc(CCCN2CCCc3ccccc3CC2)cc1`, for which the figures for the inhibition constant Ki in assay [1], in assay [2] and in assay [4] were 36 nM, 17 nM and 178 nM, respectively. In addition, in assay [6], the IC50 was 7800 nM.
As for `c1ccc(CCNC2CCc3ccccc3C2)cc1` (centres undefined), the results for the Ki in assay [1], in assay [2] and in assay [4] were 237 nM, 51 nM and 70 nM, respectively.
In turn, `Oc1ccc2c(c1)CCN(CCCCc1ccccc1)CC2O` (centres undefined) registered a Ki in assay [8] of over 10000 nM.
In the case of `c1ccc(CCCCNC2CCc3ccccc3C2)cc1` (centres undefined), the Ki in assay [1] came to 266 nM; in assay [2], 46 nM; in assay [4], 50 nM.
Take `c1ccc(CC2CCN(C3CCc4ccccc4C3)CC2)cc1` (centres undefined): the inhibition constant (Ki) in assay [1] worked out at 8 nM; in assay [2], 6 nM; in assay [4] it was 2.1 nM.

The values are drawn from ChEMBL document CHEMBL4680195, “Negative allosteric modulators of the GluN2B NMDA receptor with phenylethylamine structure embedded in ring-expanded and ring-contracted scaffolds” (Eur J Med Chem, 2020).
